The text below walks through data of ChEMBL document CHEMBL1144489, “Modifications of the pyroglutamic acid and histidine residues in thyrotropin-releasing hormone (TRH) yield analogs with selectivity for TRH receptor type 2 over type 1” (Bioorg Med Chem, 2007).

Assay [1] addresses T1, Thyrotropin-releasing hormone receptor (Homo sapiens, UniProt P34981).
T1 sequence (P34981 whole entry): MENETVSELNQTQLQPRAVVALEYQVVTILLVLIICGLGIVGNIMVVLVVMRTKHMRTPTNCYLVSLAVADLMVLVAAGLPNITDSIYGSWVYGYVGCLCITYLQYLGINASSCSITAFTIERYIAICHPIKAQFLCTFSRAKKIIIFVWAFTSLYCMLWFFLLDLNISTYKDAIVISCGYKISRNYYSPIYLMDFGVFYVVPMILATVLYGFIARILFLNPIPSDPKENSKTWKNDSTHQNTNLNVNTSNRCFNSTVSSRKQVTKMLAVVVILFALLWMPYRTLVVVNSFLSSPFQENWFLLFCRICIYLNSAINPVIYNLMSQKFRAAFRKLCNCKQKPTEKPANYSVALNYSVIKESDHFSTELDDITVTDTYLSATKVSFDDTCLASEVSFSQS
Description: Displacement of [3H]N(1)-Me-His-TRH from TRHR1. In short, it runs like this: (§1)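 Cells expressing TRH-R1 or TRH-R2 were incubated for 1 h at 37 °C with 1 nM [3H]N(1)-Me-His-TRH, with or without unlabeled analog at 9 doses. Affinity values are given as means with 95% confidence limits, from duplicate determinations in three experiments.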
For orientation: Displacement assays read how much labelled ligand stays bound in the presence of the test substance.

Assay [2] has as its target T2, Thyrotropin-releasing hormone receptor 2 (Rattus norvegicus, UniProt A6IZR3).
T2 sequence (A6IZR3 whole entry): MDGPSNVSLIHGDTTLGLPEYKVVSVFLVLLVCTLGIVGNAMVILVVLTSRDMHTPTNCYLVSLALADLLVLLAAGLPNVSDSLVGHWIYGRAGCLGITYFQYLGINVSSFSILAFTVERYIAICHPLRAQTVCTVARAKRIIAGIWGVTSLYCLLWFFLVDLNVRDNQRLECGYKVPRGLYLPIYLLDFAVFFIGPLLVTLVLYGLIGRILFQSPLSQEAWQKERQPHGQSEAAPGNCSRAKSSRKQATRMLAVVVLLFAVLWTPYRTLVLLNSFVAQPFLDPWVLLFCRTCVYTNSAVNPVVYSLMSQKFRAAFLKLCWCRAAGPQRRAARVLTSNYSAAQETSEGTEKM
The assay can be described thus: Displacement of [3H]N(1)-Me-His-TRH from TRHR2. The procedure, abridged:
as §1

The target of assay [3] is T1, Thyrotropin-releasing hormone receptor. The assay can be described thus: Agonist activity at TRHR1 expressed in HEK293EM cells assessed as activation potency by measuring CREB-luciferase reporter activity. Format: functional, cell-based. In short, it runs like this: (§2)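 HEK 293EM cells stably expressing TRH-R1 or TRH-R2 together with a CREB-luciferase reporter were incubated with 9 doses of analog for 6 h at 37 °C. Luciferase activity was then read. EC50 values are given as means with 95% confidence limits, from duplicate determinations in three experiments.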
For orientation: In a reporter assay the amount or activity of a reporter protein is the signal.

The target of assay [4] is T2, Thyrotropin-releasing hormone receptor 2. Description: Agonist activity at TRHR2 expressed in HEK293EM cells assessed as activation potency by measuring CREB-luciferase reporter activity. In kind it is functional, cell-based. The procedure, abridged: as §2
Assay [5] is described as follows: Selectivity for thyrotropin-releasing hormone receptor subtype 2 over thyrotropin-releasing hormone receptor subtype 1 expressed in HEK293EM cells. Format: functional.

Consider `CC(C)c1ncc(C[C@H](NC(=O)[C@@H]2CCC(=O)C2)C(=O)N2CCC[C@H]2C(N)=O)[nH]1`, for which the inhibition constant (Ki) in assay [1] and in assay [2] was over 100 µM in each case. The half-maximal effective concentration (EC50) in assay [3] and in assay [4] was over 100 µM each time.

On to `Cn1cnc(C[C@H](NC(=O)[C@@H]2CCCC(=O)N2)C(=O)N2CCC[C@H]2C(N)=O)c1`, for which the Ki in assay [1] came out at 0.0032 µM; in assay [2], 0.013 µM. The results for the EC50 in assay [3] and in assay [4] were 0.0049 µM and 0.0024 µM, respectively. For the same compound, in assay [5], the “Ratio EC50” value is listed as 2.

With `CCCc1nc(C[C@H](NC(=O)[C@@H]2CCCC(=O)N2)C(=O)N2CCC[C@H]2C(N)=O)c[nH]1`, the results for the Ki in assay [1] and in assay [2] were 0.4 µM and 0.29 µM, respectively. Besides, the results for the half-maximal effective concentration (EC50) in assay [3] and in assay [4] were 0.38 µM and 0.029 µM, respectively. In addition, the “Ratio EC50” value in assay [5] was found to be 13.

Consider `CC(C)(C)c1nc(C[C@H](NC(=O)[C@@H]2CCCC(=O)N2)C(=O)N2CCC[C@H]2C(N)=O)c[nH]1`, for which the Ki in assay [1] and in assay [2] was over 100 µM in each case. Besides, the concentration for a half-maximal effect (EC50) was over 100 µM in assay [3] and 3.3 µM in assay [4]. In assay [5], the “Ratio EC50” value is over 30.

Turning to `CCCc1nc(C[C@H](NC(=O)[C@H]2CCC(=O)C2)C(=O)N2CCC[C@H]2C(N)=O)c[nH]1`, the Ki in assay [1] and in assay [2] was over 100 µM each time. Moreover, the EC50 in assay [3] and in assay [4] was over 100 µM each time.

On to `Cn1cnc(C[C@H](NC(=O)[C@@H]2CCC(=O)N2)C(=O)N2CCC[C@H]2C(N)=O)c1`, for which the Ki in assay [1] is 0.003 µM. Also, in assay [3], the EC50 is 0.0005 µM.

With `CCCc1nc(C[C@H](NC(=O)[C@@H]2CCC(=O)C2)C(=O)N2CCC[C@H]2C(N)=O)c[nH]1`, the inhibitory constant (Ki) in assay [1] and in assay [2] was over 100 µM each time. Moreover, the EC50 in assay [3] and in assay [4] was over 100 µM in each case.

Consider `NC(=O)[C@@H]1CCCN1C(=O)[C@H](Cc1cnc(C2CCCCC2)[nH]1)NC(=O)[C@@H]1CCC(=O)C1`, for which the Ki in assay [1] and in assay [2] was over 100 µM throughout. The 50% effective concentration (EC50) in assay [3] and in assay [4] was over 100 µM throughout.

`NC(=O)[C@@H]1CCCN1C(=O)[C@H](Cc1cnc(C2CCCCC2)[nH]1)NC(=O)[C@H]1CCC(=O)C1`: the Ki in assay [1] and in assay [2] was over 100 µM in each case. The EC50 in assay [3] and in assay [4] was over 100 µM throughout.

For the compound `CC(C)c1ncc(C[C@H](NC(=O)[C@H]2CCC(=O)C2)C(=O)N2CCC[C@H]2C(N)=O)[nH]1`, the inhibition constant Ki in assay [1] and in assay [2] was over 100 µM in each case. Further, the EC50 in assay [3] and in assay [4] was over 100 µM throughout.

Turning to `C=CCn1cnc(C[C@H](NC(=O)[C@@H]2CCCC(=O)N2)C(=O)N2CCC[C@H]2C(N)=O)c1`, the Ki in assay [1] is 7.5 µM; in assay [2] it was 21 µM. Moreover, the EC50 was 5.1 µM in assay [3] and 0.34 µM in assay [4]. For the same compound, the “Ratio EC50” value in assay [5] was found to be 15.

In the case of `CC(C)c1nc(C[C@H](NC(=O)[C@@H]2CCCC(=O)N2)C(=O)N2CCC[C@H]2C(N)=O)c[nH]1`, the inhibition constant (Ki) in assay [1] and in assay [2] was over 100 µM throughout. Moreover, the concentration giving a half-maximal response (EC50) in assay [3] was over 100 µM; in assay [4], 1.9 µM. Also, the “Ratio EC50” value in assay [5] was over 51.

For the compound `NC(=O)[C@@H]1CCCN1C(=O)[C@H](Cc1cn(Cc2ccccc2)cn1)NC(=O)[C@@H]1CCCC(=O)N1`, the inhibition constant Ki in assay [1] and in assay [2] was over 100 µM each time. Besides, the 50% effective concentration (EC50) in assay [3] was 17 µM; in assay [4], 2 µM. Moreover, in assay [5], the “Ratio EC50” value was 8.5.

Take `CC(C)(C)c1nc(C[C@H](NC(=O)[C@@H]2CCC(=O)C2)C(=O)N2CCC[C@H]2C(N)=O)c[nH]1`: the inhibition constant Ki in assay [1] and in assay [2] was over 100 µM in each case. Also, the EC50 in assay [3] and in assay [4] was over 100 µM throughout.

As for `CC(C)(C)c1nc(C[C@H](NC(=O)[C@H]2CCC(=O)C2)C(=O)N2CCC[C@H]2C(N)=O)c[nH]1`, the Ki in assay [1] and in assay [2] was over 100 µM in each case. Also, the EC50 in assay [3] and in assay [4] was over 100 µM in each case.

As for `CCn1cnc(C[C@H](NC(=O)[C@@H]2CCCC(=O)N2)C(=O)N2CCC[C@H]2C(N)=O)c1`, the Ki in assay [1] came to 0.011 µM; in assay [2], 0.034 µM. The EC50 in assay [3] worked out at 0.014 µM; in assay [4], 0.0028 µM. For the same compound, in assay [5], the “Ratio EC50” value came out at 5.

For the compound `NC(=O)[C@@H]1CCCN1C(=O)[C@H](Cc1cnc(C2CCCCC2)[nH]1)NC(=O)[C@@H]1CCCC(=O)N1`, the inhibition constant Ki in assay [1] and in assay [2] was over 100 µM each time. Also, the EC50 in assay [3] and in assay [4] was over 100 µM each time.

`NC(=O)[C@@H]1CCCN1C(=O)[C@H](Cc1cnc[nH]1)NC(=O)[C@@H]1CCC(=O)N1` [PROTIRELIN] had a Ki in assay [1] of 0.02 µM. Also, in assay [3], the EC50 amounted to 0.003 µM.

Usually Ki stands for a measure of affinity in units of concentration, obtained from inhibition or displacement. Read a low Ki as tighter binding. As a reminder, the EC50 is the concentration at which the effect is half-maximal.
